This is an account of results in article PMC7471454 (Acta Pharmacologica Sinica, 2019).

Assay [1] concerns the target hNav1.7 channels (Homo sapiens, UniProt Q15858). As to the kind of experiment: cell-based. Conditions: for inhibitory activity against Nav1.7 (in words): HEK293 cells stably expressing hNav1.7; for activity toward Nav1.7 relative to 10h: higher than that of 10h; for Nav1.7/Nav1.5 selectivity (in words): Nav1.7 versus Nav1.5.
The target in assay [2] is hNav1.5 channels (Homo sapiens, UniProt Q14524). As to the kind of experiment: Whole-cell voltage-clamp on human Nav1.5 channels stably expressed in CHL cells. In kind it is cell-based. An outline of the steps: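 CHL cells stably expressing hNav1.5 were selected in G418 (500 µg/mL), plated on poly-L-lysine coverslips and used within 24 h. Whole-cell voltage clamp at room temperature, with CsF pipette and NaCl bath (pH 7.3); DMSO ≤0.5% final. After 5 min at −80 mV: hold −40 mV, 20 ms prepulse to −150 mV, 10 ms pulse to 0 mV at 1 Hz. Peak IDrug/IControl was fitted to a 3-parameter Hill equation for IC50.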
Sequence of hNav1.5 channels (Q14524 whole entry): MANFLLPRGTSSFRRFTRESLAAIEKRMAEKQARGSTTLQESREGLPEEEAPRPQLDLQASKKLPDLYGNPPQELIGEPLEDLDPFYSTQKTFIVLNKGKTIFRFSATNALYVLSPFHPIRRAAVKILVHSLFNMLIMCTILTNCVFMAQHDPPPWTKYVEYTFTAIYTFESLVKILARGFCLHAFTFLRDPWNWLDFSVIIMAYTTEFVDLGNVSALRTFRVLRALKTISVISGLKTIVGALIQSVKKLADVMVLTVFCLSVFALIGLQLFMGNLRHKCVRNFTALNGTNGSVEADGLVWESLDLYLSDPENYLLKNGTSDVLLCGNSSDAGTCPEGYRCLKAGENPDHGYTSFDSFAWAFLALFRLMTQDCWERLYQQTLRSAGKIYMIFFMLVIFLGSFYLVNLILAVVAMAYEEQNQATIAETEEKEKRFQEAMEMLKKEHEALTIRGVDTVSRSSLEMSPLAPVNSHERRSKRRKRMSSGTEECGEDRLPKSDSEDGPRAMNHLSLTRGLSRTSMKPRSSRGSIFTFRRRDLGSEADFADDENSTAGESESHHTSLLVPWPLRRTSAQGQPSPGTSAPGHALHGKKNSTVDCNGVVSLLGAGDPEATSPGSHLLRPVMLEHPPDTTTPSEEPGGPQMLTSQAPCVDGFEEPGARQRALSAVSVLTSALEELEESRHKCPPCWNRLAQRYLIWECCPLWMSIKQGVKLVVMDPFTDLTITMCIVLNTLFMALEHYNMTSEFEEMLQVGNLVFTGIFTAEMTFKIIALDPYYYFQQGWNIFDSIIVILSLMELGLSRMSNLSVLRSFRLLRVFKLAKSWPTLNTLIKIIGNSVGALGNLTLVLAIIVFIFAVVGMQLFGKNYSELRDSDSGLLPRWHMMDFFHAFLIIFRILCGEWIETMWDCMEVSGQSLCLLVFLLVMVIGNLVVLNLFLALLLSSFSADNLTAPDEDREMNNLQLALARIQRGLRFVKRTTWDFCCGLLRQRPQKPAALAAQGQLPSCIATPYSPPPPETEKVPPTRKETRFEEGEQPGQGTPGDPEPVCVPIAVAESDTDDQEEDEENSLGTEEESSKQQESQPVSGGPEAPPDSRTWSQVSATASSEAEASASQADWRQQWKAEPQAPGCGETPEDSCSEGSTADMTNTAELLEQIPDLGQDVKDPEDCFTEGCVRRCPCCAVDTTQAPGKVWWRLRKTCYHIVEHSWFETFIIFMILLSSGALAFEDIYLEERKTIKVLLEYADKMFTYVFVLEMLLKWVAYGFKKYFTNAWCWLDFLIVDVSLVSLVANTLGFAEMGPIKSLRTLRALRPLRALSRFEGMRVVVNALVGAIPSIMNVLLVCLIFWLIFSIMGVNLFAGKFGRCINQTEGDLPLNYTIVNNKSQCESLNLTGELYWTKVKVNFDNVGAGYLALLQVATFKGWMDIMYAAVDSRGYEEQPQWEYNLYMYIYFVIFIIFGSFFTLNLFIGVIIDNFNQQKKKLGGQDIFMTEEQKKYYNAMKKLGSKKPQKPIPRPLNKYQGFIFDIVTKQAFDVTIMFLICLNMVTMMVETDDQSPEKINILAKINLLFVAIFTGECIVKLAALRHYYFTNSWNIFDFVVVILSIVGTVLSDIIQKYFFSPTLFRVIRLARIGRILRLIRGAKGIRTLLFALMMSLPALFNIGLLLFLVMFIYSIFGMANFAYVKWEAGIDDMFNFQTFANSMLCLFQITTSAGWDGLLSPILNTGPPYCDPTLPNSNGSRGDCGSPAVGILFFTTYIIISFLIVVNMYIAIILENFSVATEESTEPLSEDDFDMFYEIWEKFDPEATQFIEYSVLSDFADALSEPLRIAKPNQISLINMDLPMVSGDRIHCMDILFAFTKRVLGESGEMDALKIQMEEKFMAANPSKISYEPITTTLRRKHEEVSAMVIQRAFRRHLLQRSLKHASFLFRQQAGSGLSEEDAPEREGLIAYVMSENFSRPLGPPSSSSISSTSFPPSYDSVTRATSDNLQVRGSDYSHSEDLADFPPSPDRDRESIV

The subject of assay [3] is neuronal excitability of small-diameter DRG neurons. As to the kind of experiment: Firing frequency of DRG neurons. The settings on record: 500 ms current injection, 10 and 100 nmol/L. It counts as cell-based, mouse.
Assay [4] concerns acetic acid-induced writhing in ICR mice. As to the kind of experiment: Acetic acid-induced writhing test. Conditions: i.p. 30 min before 1.5% acetic acid, writhes counted for 30 min. It counts as in vivo, mouse. An outline of the steps: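 Male ICR mice (22–28 g) received test compound i.p. in 5% DMSO/95% (0.5% carboxymethyl cellulose sodium) at 0.2 mL/10 g, 30 min before i.p. 1.5% acetic acid (10 mL/kg). Writhes, defined as abdominal contraction with body elongation and hind-limb extension, were counted over 30 min under blinded assessment. Indomethacin 30 mg/kg p.o. was given 60 min prior as reference. n = 6–12; one-way ANOVA.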
For orientation: Writhing tests count abdominal constrictions after an irritant is injected.

Assay [5] concerns native sodium currents in mouse DRG neurons. As to the kind of experiment: Native sodium currents in isolated DRG neurons. The settings on record: for reduction of sodium current amplitude: mouse DRG neurons. It counts as cell-based.

“Also recorded” adds a separate entry of the source.

With `CNCC(CC12CCC(c3ccccc31)c1ccccc12)Oc1ccc(S(=O)(=O)Nc2ncns2)cc1C#N` (centres unmarked) [9a, 3-cyano-4-((1-(9,10-dihydro-9,10-ethanoanthracen-9-yl)-3-(methylamino)propan-2-yl)oxy)-N-(1,2,4-thiadiazol-5-yl)benzenesulfonamide], the “inhibitory activity against Nav1.7 (in words)” value (“inhibitory activity” for short) in assay [1] was “not as good as that of MPT”.
The same measure, in the same setting: the same measure for `CCNCC(CC12CCC(c3ccccc31)c1ccccc12)Oc1ccc(S(=O)(=O)Nc2ncns2)cc1C#N` (centres unmarked) [9b, 3-cyano-4-((1-(9,10-dihydro-9,10-ethanoanthracen-9-yl)-3-(ethylamino)propan-2-yl)oxy)-N-(1,2,4-thiadiazol-5-yl)benzenesulfonamide]: “not as good as that of MPT”; for `CC(C)NCC(CC12CCC(c3ccccc31)c1ccccc12)Oc1ccc(S(=O)(=O)Nc2ncns2)cc1C#N` (centres unmarked) [9c, 3-cyano-4-((1-(9,10-dihydro-9,10-ethanoanthracen-9-yl)-3-(isopropylamino)propan-2-yl)oxy)-N-(1,2,4-thiadiazol-5-yl)benzenesulfonamide]: “not as good as that of MPT”; for `CCN(C)CC(CCC12CCC(c3ccccc31)c1ccccc12)Oc1ccc(S(=O)(=O)Nc2ncns2)cc1C#N` (centres unmarked) [10b, 3-cyano-4-((4-(9,10-dihydro-9,10-ethanoanthracen-9-yl)-1-(ethyl(methyl)amino)butan-2-yl)oxy)-N-(1,2,4-thiadiazol-5-yl)benzenesulfonamide]: “weak”.
The same measure, in the same setting: the same measure for `CC(C)N(C)CC(CCC12CCC(c3ccccc31)c1ccccc12)Oc1ccc(S(=O)(=O)Nc2ncns2)cc1C#N` (centres unmarked) [10c, 3-cyano-4-((4-(9,10-dihydro-9,10-ethanoanthracen-9-yl)-1-(isopropyl(methyl)amino)butan-2-yl)oxy)-N-(1,2,4-thiadiazol-5-yl)benzenesulfonamide]: “maintained the activity of 10a”.
On to `C=CCN(C)CC(CCC12CCC(c3ccccc31)c1ccccc12)Oc1ccc(S(=O)(=O)Nc2ncns2)cc1C#N` (centres unmarked) [10d, 4-((1-(allyl(methyl)amino)-4-(9,10-dihydro-9,10-ethanoanthracen-9-yl)butan-2-yl)oxy)-3-cyano-N-(1,2,4-thiadiazol-5-yl)benzenesulfonamide], for which the “inhibitory activity” value in assay [1] is given as “weak”.
On to `C#CCN(C)CC(CCC12CCC(c3ccccc31)c1ccccc12)Oc1ccc(S(=O)(=O)Nc2ncns2)cc1C#N` (centres unmarked) [10e, 3-cyano-4-((4-(9,10-dihydro-9,10-ethanoanthracen-9-yl)-1-(methyl(prop-2-yn-1-yl)amino)butan-2-yl)oxy)-N-(1,2,4-thiadiazol-5-yl)benzenesulfonamide], for which, in assay [1], the “inhibitory activity” value is reported as “maintained the activity of 10a”.
For the compound `CN(CCc1ccccc1)CC(CCC12CCC(c3ccccc31)c1ccccc12)Oc1ccc(S(=O)(=O)Nc2ncns2)cc1C#N` (centres unmarked) [10f, 3-cyano-4-((4-(9,10-dihydro-9,10-ethanoanthracen-9-yl)-1-(methyl(phenethyl)amino)butan-2-yl)oxy)-N-(1,2,4-thiadiazol-5-yl)benzenesulfonamide], the “inhibitory activity” value in assay [1] is reported as “weak”.
`CN(Cc1ccc(C(F)(F)F)cc1)CC(CCC12CCC(c3ccccc31)c1ccccc12)Oc1ccc(S(=O)(=O)Nc2ncns2)cc1C#N` (centres unmarked) [10g, 3-cyano-4-((4-(9,10-dihydro-9,10-ethanoanthracen-9-yl)-1-(methyl(4-(trifluoromethyl)benzyl)amino)butan-2-yl)oxy)-N-(1,2,4-thiadiazol-5-yl)benzenesulfonamide]: the “inhibitory activity” value in assay [1] is “maintained the activity of 10a”.
On to `CCOCC(CCC12CCC(c3ccccc31)c1ccccc12)Oc1ccc(S(=O)(=O)Nc2ncns2)cc1C#N` (centres unmarked) [10i, 3-cyano-4-((4-(9,10-dihydro-9,10-ethanoanthracen-9-yl)-1-ethoxybutan-2-yl)oxy)-N-(1,2,4-thiadiazol-5-yl)benzenesulfonamide], for which, in assay [1], the “activity toward Nav1.7 relative to 10h” value is 10 times.
The same measure, in the same setting: the same measure for `N#Cc1cc(S(=O)(=O)Nc2ncns2)ccc1OC(CCC12CCC(c3ccccc31)c1ccccc12)COCc1ccccc1` (centres unmarked) [10j, 4-((1-(benzyloxy)-4-(9,10-dihydro-9,10-ethanoanthracen-9-yl)butan-2-yl)oxy)-3-cyano-N-(1,2,4-thiadiazol-5-yl)benzenesulfonamide]: 10 times.
As to `CN(C)CCOCC(CCC12CCC(c3ccccc31)c1ccccc12)Oc1ccc(S(=O)(=O)Nc2ncns2)cc1C#N` (centres unmarked) [10k, 3-cyano-4-((4-(9,10-dihydro-9,10-ethanoanthracen-9-yl)-1-(2-(dimethylamino)ethoxy)butan-2-yl)oxy)-N-(1,2,4-thiadiazol-5-yl)benzenesulfonamide], in assay [1], the IC50 (as a rule, the point on the concentration scale where inhibition reaches its midpoint) was roughly 10 nM and the “Nav1.7/Nav1.5 selectivity (in words)” value is “well maintained”.
For `CNCCOCC(CCC12CCC(c3ccccc31)c1ccccc12)Oc1ccc(S(=O)(=O)Nc2ncns2)cc1C#N` (centres unmarked) [10l, 3-cyano-4-((4-(9,10-dihydro-9,10-ethanoanthracen-9-yl)-1-(2-(methylamino)ethoxy)butan-2-yl)oxy)-N-(1,2,4-thiadiazol-5-yl)benzenesulfonamide] the same measures were roughly 10 nM and “well maintained”.
In the case of `CN1CC(OCC(CCC23CCC(c4ccccc42)c2ccccc23)Oc2ccc(S(=O)(=O)Nc3ncns3)cc2C#N)C1` (centres unmarked) [10m, 3-cyano-4-((4-(9,10-dihydro-9,10-ethanoanthracen-9-yl)-1-((1-methylazetidin-3-yl)oxy)butan-2-yl)oxy)-N-(1,2,4-thiadiazol-5-yl)benzenesulfonamide], inhibition in assay [1] was half-maximal at 2.98 nM (IC50).
`N#Cc1cc(S(=O)(=O)Nc2ncns2)ccc1OC(CCC12CCC(c3ccccc31)c1ccccc12)COCCN1CCC1` (centres unmarked) [10n, 4-((1-(2-(azetidin-1-yl)ethoxy)-4-(9,10-dihydro-9,10-ethanoanthracen-9-yl)butan-2-yl)oxy)-3-cyano-N-(1,2,4-thiadiazol-5-yl)benzenesulfonamide]: in assay [1], the IC50 is 5.38 nM and the “Nav1.7/Nav1.5 selectivity (in words)” value is recorded as “good selectivity”.
With `N#Cc1cc(S(=O)(=O)Nc2ncns2)ccc1OC(CCC12CCC(c3ccccc31)c1ccccc12)COCCN1CCCC1` (centres unmarked) [10o, 3-cyano-4-((4-(9,10-dihydro-9,10-ethanoanthracen-9-yl)-1-(2-(pyrrolidin-1-yl)ethoxy)butan-2-yl)oxy)-N-(1,2,4-thiadiazol-5-yl)benzenesulfonamide], the IC50 was determined as 33600 nM in assay [2] and 0.64 ± 0.3 nM in assay [1]. For the same compound, the “effect on action potentials / firing frequency (in words)” value in assay [3] is “dramatically suppressed depolarizing current-elicited neuronal discharge; also recorded: dose-dependently suppressed”. The “effect on acetic acid-induced writhing (in words)” value in assay [4] is given as “dose-dependently decreased”. Also, the “selectivity for Nav1.7 over Nav1.5” value in assay [1] (from the Nav1.5 and Nav1.7 IC50) is reported as > 50 000 times. Besides, the entries for the “reduction of sodium current amplitude” value in assay [5] (10 nmol/L) and in assay [5] (100 nmol/L) were 24% ± 6% and 40% ± 6%, respectively. In addition, the “effect on native sodium currents (in words)” value in assay [5] (mouse small-sized DRG neurons, 10 and 100 nmol/L) is given as “dose-dependently decreased the sodium currents”.
For the compound `N#Cc1cc(S(=O)(=O)Nc2ncns2)ccc1OC(CCC12CCC(c3ccccc31)c1ccccc12)COCCN1CCCCC1` (centres unmarked) [10p, 3-cyano-4-((4-(9,10-dihydro-9,10-ethanoanthracen-9-yl)-1-(2-(piperidin-1-yl)ethoxy)butan-2-yl)oxy)-N-(1,2,4-thiadiazol-5-yl)benzenesulfonamide], in assay [1], inhibition was half-maximal at 12.5 nM (IC50) and the “Nav1.7/Nav1.5 selectivity (in words)” value is on record as “good selectivity”.
Consider `N#Cc1cc(S(=O)(=O)Nc2ncns2)ccc1OC(CCC12CCC(c3ccccc31)c1ccccc12)COCCN1CCOCC1` (centres unmarked) [10q, 3-cyano-4-((4-(9,10-dihydro-9,10-ethanoanthracen-9-yl)-1-(2-morpholinoethoxy)butan-2-yl)oxy)-N-(1,2,4-thiadiazol-5-yl)benzenesulfonamide], for which, in assay [1], the IC50 amounted to 33.5 nM and the “Nav1.7/Nav1.5 selectivity (in words)” value was “good selectivity”.
As to `Nc1[nH]ncc1-c1cc(Cl)ccc1Oc1cc(F)c(S(=O)(=O)Nc2cscn2)cc1Cl` [PF-05089771, 4-[2-(5-Amino-1H-pyrazol-4-yl)-4-chlorophenoxy]-5-chloro-2-fluoro-N-1,3-thiazol-4-ylbenzenesulfonamide, reference compound], the “effect on action potentials / firing frequency (in words)” value in assay [3] was “dose-dependently suppressed”. Besides, in assay [4], the “effect on acetic acid-induced writhing (in words)” value is recorded as “dose-dependently decreased”.
